Measured values of several laboratories.
Compare with care: the assays were run in different laboratories.
Observed: cell growth or viability

`COc1cccc(Oc2ccccc2NC(=O)CNC(=O)c2cccc3ccccc23)c1` gave a GI50 of 17 µM (Malme-3M; SRB; 48 h).
`COc1ccc(-c2ccc(-c3ccc(C(=N)N)nc3)s2)cc1Cl` has a GI50 of 1.78 µM (Malme-3M; SRB).
For `Cn1cc(C(c2ccc(/C=C/C(=O)O)s2)c2cn(C)c3ccccc23)c2ccccc21`, the inhibition was 7% (KG-1; 20 µM; 48 h).
For `CN1CCN(C(=O)[C@H](CCCN[C@@H]2C[C@H]2c2ccc(F)cc2)NC(=O)c2ccc(-n3ccnn3)cc2)CC1`, the EC50 was 0.00538 µM (MOLM-13; resazurin; 96 h).
With `COc1cc(-c2ccc(-c3ccc(C(=N)N)nc3)s2)cc(OC)c1OC` the GI50 was 1.53 µM (Malme-3M; SRB).
`Cn1cc(C(c2ccc(C(=O)O)cc2)c2cn(C)c3ccccc23)c2ccccc21` gave an inhibition of 25% (KG-1; 20 µM; 48 h).
The GI50 of `COc1ccccc1S(=O)(=O)Nc1ccc2c(c1)CN(C)C(=O)N2` is reported as 10 µM (PL-21; ATP luminescence).
With `CCn1c2ccccc2c2cc(C3CC(c4cc5cccc(OC)c5oc4=O)=NN3C(N)=O)ccc21` (centres unmarked) the IC50 was 40.3 µM (NRK-52E; MTT; 24 h).
`C/C(=N\NC(=O)c1cccc(S(=O)(=O)N2CCN(C)CC2)c1)c1cc(Cl)ccc1O` has an EC50 of 0.285 µM (MOLM-13; resazurin; 96 h).
With `CC(C)n1cc(C(c2ccc(/C=C/C(=O)O)s2)c2cn(C(C)C)c3ccccc23)c2ccccc21` the inhibition was 12% (KG-1; 5 µM; 48 h).
For `CCn1c2ccccc2c2cc(C3CC(c4cc5cccc(OC)c5oc4=O)=NN3c3cccc(Cl)c3)ccc21` (centres unmarked), the IC50 was 24.2 µM (NRK-52E; MTT; 24 h).
